Pf gametocyte: inhibitors of late stage P. falciparum gametocyte viability. P. falciparum stage V gametocytes, ATP luminescence, 24 h. inhibition, % at 10.9 µM. 150,000 compounds, 0.065% hits. AID 743093;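 active = inhibition above the mean plus 3 SD of compounds within the control limits, set per campaign, cut at about 38% in these data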
WT yeast gro inh: growth inhibition of WT yeast, mitochondrial fusion screen; inhibition, % at 10 µM; 190,000 compounds, 2.1% hits; mitochondrial fusion phenotypic screen, WT strain; AID 1362; in the data active = inhibition above about 58%; tested in S. cerevisiae
MT stabilize HCS: microtubule stabilizers in HeLa cells. HeLa tubulin immunostaining HCS, 24 h; share of cells brighter than vehicle mean+2SD. % tubulin-high responders, % at 10 µM. 200,000 compounds, 0.83% hits. AID 2205;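 active = plate Z-score above 3 for both tubulin-high and condensed-nucleus cell shares, with cell loss under 80%, at 10 µM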;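 note: anti alpha tubulin signal scored within the nucleus-defined area of each cell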
KCC2 mod: modulates chloride dependent transport by human KCC2 | KCC2 cells, thallium flux FluoZin-2 fluorescence | B-score of Tl+ flux slope (higher = more flux/activation; lower = inhibition) at 10 µM | 190,000 compounds, 2.2% hits;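 active = thallium flux slope and its plate-corrected score both differing from the plate sample mean at a set confidence after two filtering rounds, in either direction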;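 note: slope of fluorescence scaled to starting intensity during 10 to 20 s after thallium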
Target sequence (Q9H2X9 whole entry, looked up): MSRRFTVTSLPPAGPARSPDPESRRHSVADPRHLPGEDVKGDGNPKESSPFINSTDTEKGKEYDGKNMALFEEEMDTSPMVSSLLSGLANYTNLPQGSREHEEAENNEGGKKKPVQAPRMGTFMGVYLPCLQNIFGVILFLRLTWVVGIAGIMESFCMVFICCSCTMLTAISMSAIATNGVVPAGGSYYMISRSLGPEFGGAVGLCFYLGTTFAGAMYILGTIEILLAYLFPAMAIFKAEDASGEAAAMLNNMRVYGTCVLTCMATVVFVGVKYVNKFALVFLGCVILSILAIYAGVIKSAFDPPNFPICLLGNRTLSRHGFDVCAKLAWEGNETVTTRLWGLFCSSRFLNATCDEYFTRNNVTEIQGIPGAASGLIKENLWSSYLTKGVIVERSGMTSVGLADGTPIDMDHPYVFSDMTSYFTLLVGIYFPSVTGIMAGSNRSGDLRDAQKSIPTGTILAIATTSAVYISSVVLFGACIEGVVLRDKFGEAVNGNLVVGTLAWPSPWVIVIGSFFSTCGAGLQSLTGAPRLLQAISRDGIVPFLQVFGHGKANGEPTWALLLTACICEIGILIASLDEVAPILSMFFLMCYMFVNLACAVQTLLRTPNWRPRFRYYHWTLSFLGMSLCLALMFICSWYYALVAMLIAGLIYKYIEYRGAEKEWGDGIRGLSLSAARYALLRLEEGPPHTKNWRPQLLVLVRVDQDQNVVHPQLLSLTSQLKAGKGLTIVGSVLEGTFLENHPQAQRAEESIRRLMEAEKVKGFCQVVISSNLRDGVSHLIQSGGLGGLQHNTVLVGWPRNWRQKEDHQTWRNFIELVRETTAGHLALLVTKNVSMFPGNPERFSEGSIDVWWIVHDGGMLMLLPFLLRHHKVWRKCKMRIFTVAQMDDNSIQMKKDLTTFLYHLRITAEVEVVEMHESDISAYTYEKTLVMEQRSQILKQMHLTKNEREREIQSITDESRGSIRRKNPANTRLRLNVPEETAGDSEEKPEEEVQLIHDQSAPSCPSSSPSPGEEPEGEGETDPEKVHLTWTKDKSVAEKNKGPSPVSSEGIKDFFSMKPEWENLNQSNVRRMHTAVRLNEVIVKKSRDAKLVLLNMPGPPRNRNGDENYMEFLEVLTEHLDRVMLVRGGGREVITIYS
bCat nuc transl: modulators of beta-catenin nuclear translocation. HeLa beta-catenin nuclear translocation, immunofluorescence imaging. 190,000 compounds, 0.3% hits. AID 1665. nuclear translocation activity, % at 5 µM;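 active = nuclear translocation activity above 50% at 5 µM, with a well cell count of 50 or more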;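 note: per-cell ratio of nuclear to cytoplasmic median beta-catenin stain intensity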
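Test system: HeLa cells, endogenous beta-catenin; Compound: single 5 µM dose plus 0.02–20 µM confirmation series; Times: compound exposure 24 h at 37°C; Signal: fluorescence imaging of beta-catenin antibody stain plus DAPI; Read-out: % activation, nuclear-to-cytoplasmic median beta-catenin signal ratio per cell.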
Each line names hits and unclear results; the compound was inactive in the other large screens. This is a sample that favours compounds with a hit; in the whole collection about 4% have one here.

COc1ccc(-c2nc(C(F)(F)F)c(OC)o2)cc1OC	none (no result: Pf gametocyte, bCat nuc transl)
CCC(c1nnnn1Cc1cccs1)N1CCN(C2CCCC2)CC1 (stereo unspecified)	none
CC(C)c1ccc2[nH]c(O)c(N=NC(=S)NCCc3ccccc3)c2c1	none (no result: Pf gametocyte)
O=C(N/N=C/c1cccc(O)c1)c1ccc(COc2ccccc2Br)cc1	WT yeast gro inh 80 (no result: bCat nuc transl)
O=c1[nH]c(SCc2ccccc2[N+](=O)[O-])nc2nc[nH]c12	none (no result: Pf gametocyte, WT yeast gro inh, MT stabilize HCS)
O=C(c1ccccc1F)N1CCN(c2ccc([N+](=O)[O-])cc2-n2cccc2)CC1	none (no result: WT yeast gro inh, MT stabilize HCS)
COc1ccccc1CNC(=O)c1cccc2c1C(=O)N(Cc1cccnc1)C2	none
O=C(Nc1nnc(-c2ccc3c(c2)CCCC3)o1)c1ccccc1Cl	KCC2 mod 50 (no result: Pf gametocyte)
Cc1ccc(N=CC2=C(O)CC(c3ccc(Cl)cc3)CC2=O)cc1 (stereo unspecified)	none
N=C1/C(=C/c2cccn2CCOc2ccccc2)C(=O)N=C2SC=C(c3ccccc3)N12	MT stabilize HCS 30
Cc1cc(=O)[nH]c(SCC(=O)Nc2ccccc2C#N)c1C#N	MT stabilize HCS 44
Cc1[nH]n(-c2ccccc2)c(=O)c1/C=N/NC(=O)c1cccc([N+](=O)[O-])c1	none (no result: Pf gametocyte, KCC2 mod)
Cc1cc(OCC(=O)Nc2ccc(S(=O)(=O)NC3=NCCCCC3)cc2)c(C(C)C)cc1Cl	none
COc1ccccc1-c1cc(C(F)(F)F)nc(NCc2cccs2)n1	WT yeast gro inh 65
CN(C)S(=O)(=O)c1cc(NC(=O)CN2CCN(c3ccccc3F)CC2)ccc1Cl	none
CCSc1nnc(NC(=O)c2cccc(OCc3c(C)noc3C)c2)s1	none (no result: Pf gametocyte)
Cc1ccccc1Nc1cc(C)c2c(O)cccc2n1	WT yeast gro inh 58 (no result: Pf gametocyte)
CN(C)c1ccc(NC(=O)c2sc(SCC(=O)Nc3ccc(Br)cc3)nc2N)cc1	none (no result: KCC2 mod, bCat nuc transl)
CN(C1CCS(=O)(=O)C1)S(=O)(=O)c1ccccc1 (stereo unspecified)	Pf gametocyte 38
CCOc1ccc2nc(N3C(=O)/C(=C/c4ccccc4)NC3=S)sc2c1	KCC2 mod 62
CCSc1cc(N2CCCC2)nc(-c2ccc(C)cc2)n1	none
COc1ccc2nc(-n3c(C)ccc3C)sc2c1	none
CCOc1cccc(CNc2ccc(O)cc2)c1OCc1ccc(Cl)cc1Cl	WT yeast gro inh 66
COc1ccc(NS(=O)(=O)c2cc(C)ccc2NC(=O)c2cc(C)oc2C)cc1	MT stabilize HCS 21 (no result: Pf gametocyte, KCC2 mod, bCat nuc transl)
CCOC(=O)c1[nH]c(C)c(C(=O)c2cc(F)ccc2F)c1C	bCat nuc transl 55.3 (no result: Pf gametocyte)
Cc1ccc(C(C)C)c(OCc2ccc(C(=O)N/N=C/c3ccc(O)cc3O)cc2)c1	WT yeast gro inh 61 (no result: Pf gametocyte)
CC(Oc1ccccc1)c1ccn[nH]1 (stereo unspecified)	none
O=c1c2c3c(sc2nc2n1CCC2)CCCCC3	none
C[C@@H]1CN([C@@H](C)CO)C(=O)c2cc(NC(=O)Nc3ccc(F)cc3)ccc2O[C@@H]1CN(C)Cc1ccc(Oc2ccccc2)cc1	none (no result: WT yeast gro inh, MT stabilize HCS, KCC2 mod, bCat nuc transl)
CCOc1cccc(Oc2ncccc2C(=O)/C(C#N)=C/N(C)C)c1	WT yeast gro inh 95 (no result: KCC2 mod)
CC(C)N(Cc1ccccc1)C(=S)NC1CCCCC1	WT yeast gro inh 63.5
CCOC(=O)CSc1nnc2n1C(C)(C)Cc1ccccc1-2	none
OCC[C@H]1C[C@H](O)[C@@H](O)[C@@]2(CCCc3ccccc3O2)O1	none (no result: WT yeast gro inh, MT stabilize HCS, KCC2 mod, bCat nuc transl)
Cc1c(NC(=S)N/N=C\c2ccccc2O)c(=O)n(-c2ccccc2)n1C	none
COc1ccc(-c2cc(C(F)(F)F)nc(NCc3cccs3)n2)cc1	none
CC(CCN1CCN(CCO)CC1)c1ccccc1 (stereo unspecified)	none (no result: WT yeast gro inh, MT stabilize HCS, KCC2 mod, bCat nuc transl)
O=C(COC(=O)c1cccnc1Cl)NCc1ccco1	none
CCSc1nc2sc3c(c2c(=O)n1C1CCCCC1)CCN(C)C3	none (no result: Pf gametocyte, WT yeast gro inh, MT stabilize HCS, KCC2 mod)
C=CCSc1nnc(NC(=O)c2cccc(S(=O)(=O)N(C)c3ccccc3)c2)s1	none
Cc1ccc(CN=c2c([N+](=O)[O-])nn(-c3cccc(Cl)c3)n2O)cc1	WT yeast gro inh 61
CC12CCC(C(=O)N(CSC(=S)N/N=C\c3ccccc3)C1=O)C2(C)C (stereo unspecified)	KCC2 mod 23 (no result: Pf gametocyte, bCat nuc transl)
CCCCCn1c(CN2CCN(c3cc(Cl)ccc3C)CC2)nc2c1c(=O)[nH]c(=O)n2C	WT yeast gro inh 65 (no result: Pf gametocyte)
NC(N)=N/N=C/c1ccc(OCc2ccccc2Cl)cc1	WT yeast gro inh 62.0 (no result: KCC2 mod)
Cc1cccc(NC(=S)N/N=C/c2c[nH]c3ccccc23)c1	MT stabilize HCS 14 (no result: bCat nuc transl)
Cc1ccc2nc(NCc3ccccc3)[nH]c2c1	MT stabilize HCS 22
CCOc1ccc(Nc2nc(N3CCCCC3)nc(N3CCCCC3)n2)cc1	WT yeast gro inh 61 (no result: Pf gametocyte)
COCCN(C(=O)CSc1nnc(-c2ccccc2C)n1C)c1c(N)n(Cc2ccccc2)c(=O)[nH]c1=O	none
COc1cccc(NC(=O)c2ccc(-n3cccn3)nc2)c1	none (no result: bCat nuc transl)
CCOC(=O)C1CCN(C(=O)Nc2c(-c3ccccc3)noc2C)CC1	none (no result: WT yeast gro inh, MT stabilize HCS)
COc1ccc(C(=O)NN(C)c2nc(C(F)(F)F)nc3ccccc23)cc1	bCat nuc transl 158.2
O=[N+]([O-])c1cc(/C=N/Nc2nc3ccccc3[nH]2)c(O)cc1O	none
CCOC(=O)C1C(=O)NC(c2ccccc2)=NC1c1ccc(F)cc1 (stereo unspecified)	none (no result: bCat nuc transl)
Cc1ccc(NC(=S)NCC(O)c2ccccc2)c(C)c1 (stereo unspecified)	none (no result: WT yeast gro inh, MT stabilize HCS, KCC2 mod, bCat nuc transl)
O=c1c2c3c(sc2nc2n1CCC2)CCC3	WT yeast gro inh 61.1 (no result: Pf gametocyte)
CCC(C)(C)NC(=O)CN(C(=O)c1snc(C(N)=O)c1N)c1ccc2c(c1)OCCO2	WT yeast gro inh 73 (no result: Pf gametocyte, KCC2 mod)
CC1(C)CC(=O)N(c2ccc(C#N)cc2)C(=O)C1	none (no result: WT yeast gro inh, MT stabilize HCS, KCC2 mod, bCat nuc transl)
Cc1cccc(NC(=S)NC(=O)c2ccco2)n1	KCC2 mod 28
Cc1cccc(NC(=S)NC(=O)c2cccs2)n1	KCC2 mod 18 (no result: Pf gametocyte)
Cc1ccc(Nc2nc(N3CCN(C)CC3)nc(N)c2[N+](=O)[O-])cc1C	WT yeast gro inh 83 (no result: Pf gametocyte)
CC(C)NS(=O)(=O)c1ccc(CCC(=O)Nc2ccc3c(c2)OCO3)cc1	none
CCCN(Cc1ccccc1)C(=S)Nc1ccc(SC(F)F)cc1	WT yeast gro inh 70 (no result: bCat nuc transl)
Cc1ccc(S(=O)(=O)N(CC(=O)NCCC2=CCCCC2)Cc2ccccc2F)cc1	WT yeast gro inh 61
COc1ccc(C(=O)NN(C)c2nc(-c3ccccc3)nnc2C(F)(F)F)cc1	WT yeast gro inh 64.1 (no result: KCC2 mod)
COc1ccc(CCNC(=O)Cn2cc(C(F)(F)F)cc(Cl)c2=O)cc1	none
CC(C)(C)SCCNC(=O)CN(c1ccccc1)S(=O)(=O)c1ccccc1	none
CCOc1ccc(Cl)cc1S(=O)(=O)n1cnc2ccccc21	MT stabilize HCS 24.2 (no result: KCC2 mod, bCat nuc transl)
S=C(Nc1cccc(Br)c1)c1ccccc1	KCC2 mod 3.7 (no result: bCat nuc transl)

Compound activity as filed in PubChem.
